# Bioassay records: PubChem BioAssay, several laboratories
# The list is not random: actives were taken first. Their share in the collection is about 12%.
# Diaphorase act – counter-screen for diaphorase-based assays: diaphorase activators and chemical reducers. 190,000 tested, 0.005% active. Diaphorase/resazurin coupled assay, resorufin fluorescence, 16 min; active compounds read high; 1 = vehicle wells, 0 = NADH-free wells. activation factor at 20 µM;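 active means diaphorase activity raised at least twofold by the compound at 20 µM; inactive means activation factor below 2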
#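 Assay system: Purified diaphorase enzyme from Clostridium kluyveri | Amount: Enzyme 0.07 U/mL final | Dosing: Compound 20 µM once, DMSO 1% | Timing: 16 min reaction at room temperature | Detection: Fluorescence, excitation 544 nm and emission 590 nm | Evaluation: Higher resorufin formation from activation or reduction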
# Cl transport mod – modulators of human KCC2 chloride dependent transport | KCC2 cells, thallium flux FluoZin-2 fluorescence | B-score of Tl+ flux slope (higher = more flux/activation; lower = inhibition) at 10 µM | 190,000 tested, 2.2% active | AID 1456;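 active means thallium flux slope and its plate-corrected score both differing from the plate sample mean at a set confidence after two filtering rounds, in either direction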;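 further: slope of fluorescence scaled to starting intensity during 10 to 20 s after thallium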
# Diaph inh CS – diaphorase inhibition or chemical oxidation counter-screen; diaphorase resazurin-to-resorufin fluorescence, NADH, 16 min; bacterial (C. kluyveri) enzyme, not human; inhibition, % at 20 µM; 190,000 tested, 0.69% active;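 active means primary screen inhibition at 20 µM above a set limit, cut at about 50% in these data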
#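 Test system: Clostridium kluyveri diaphorase enzyme / Quantity: diaphorase at 0.14 U/mL in enzyme working solution / Incubation: 16-min room-temperature incubation before reading / Benchmarks: NADH-free wells as positive control, DMSO-only neutral wells / Signal: resorufin fluorescence 544/590 nm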
# ROMK mod – modulates human ROMK potassium channel activity; Tet-inducible ROMK, thallium flux fluorescence; actives lie on both sides; B-score at 10 µM; 130,000 tested, 2% active;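 active means signal ratio slope over the read window, or its plate-corrected B-score, at least 3 SD from the plate mean, either direction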;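 further: B-score of the F/F0 ratio slope over 7 to 12 s after thallium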
# Target sequence (P48048 whole entry, looked up): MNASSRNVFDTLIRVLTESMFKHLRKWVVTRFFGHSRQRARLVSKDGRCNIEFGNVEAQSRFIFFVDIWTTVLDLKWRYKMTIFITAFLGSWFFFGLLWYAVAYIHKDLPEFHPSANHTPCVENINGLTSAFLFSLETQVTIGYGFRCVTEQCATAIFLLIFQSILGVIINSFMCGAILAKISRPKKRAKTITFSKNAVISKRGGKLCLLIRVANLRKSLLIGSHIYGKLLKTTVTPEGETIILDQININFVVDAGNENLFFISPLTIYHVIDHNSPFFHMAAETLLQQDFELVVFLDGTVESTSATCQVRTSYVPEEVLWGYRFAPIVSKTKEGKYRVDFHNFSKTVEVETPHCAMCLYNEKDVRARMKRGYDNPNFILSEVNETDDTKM
# Lmaj promast – Leishmania major promastigote growth inhibition; Leishmania major promastigotes, resazurin fluorescence viability; inhibition, % at 10 µM; 200,000 tested, 9% active; AID 1063; in the data active means inhibition above about 50%;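 further: promastigotes grown with compound for 44 hours at 28 °C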
# WT yeast gro inh – growth inhibition of WT yeast, mitochondrial fusion screen; 190,000 tested, 2.1% active; mitochondrial fusion phenotypic screen, WT strain; inhibition, % at 10 µM; in the data active means inhibition above about 58%; tested in S. cerevisiae
# KCC2 sec1 – confirmation of human KCC2 transport modulators; HEK293-KCC2, thallium flux, FluoZin2 fluorescence; active compounds read high; shares compounds with Cl transport mod; normalised thallium flux (F/F0 slope) at 10 µM; AID 1713; 3,700 tested, 15% active;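 active means thallium flux slope above the same plate's solvent-only control mean plus 3 SD; inconclusive means the two replicate wells disagree; inactive means no significant difference from solvent-only control wells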
# KCC2 bumet counter – bumetanide-insensitive thallium flux in KCC2 cells with ouabain, counter-screen; shares compounds with Cl transport mod; HEK293-KCC2 + bumetanide/ouabain, thallium flux FluoZin2; active compounds read high; normalized thallium flux at 10 µM; 3,700 tested, 49% active;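 active means thallium entry rate above the same plate's blocked-transporter control wells by more than 3 SD; inconclusive means the two repeat wells disagree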;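 further: raw slope of fluorescence over initial fluorescence between 10 and 20 s after thallium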
# KCC2 secondary2 – confirmation of human KCC2 transport modulators. AID 1715. normalized thallium flux at 10 µM. HEK293-KCC2, thallium flux FluoZin2 fluorescence; actives lie on both sides; F/F0 rise rate, 10–20 s post-thallium. 3,700 tested, 23% active. shares compounds with Cl transport mod;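 active means thallium flux slope more than 3 SD above or below the plate's solvent-only control mean, mostly below; inconclusive means the two repeat wells disagreed; inactive means no significant shift from solvent-only controls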
# HEK293 Tl flux – counter-screen for KCC2 modulators: effect in parental HEK293 cells; shares compounds with Cl transport mod; thallium flux rate (normalised fluorescence) at 10 µM; 3,700 tested, 46% active; AID 1716; thallium flux FluoZin2, ouabain; baseline-ratio fluorescence slope, 10–20 s after thallium;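 active means thallium flux rate significantly above the same plate's solvent-only control wells, beyond their mean plus 3 SD; inconclusive means the two replicate wells gave conflicting results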
# KCC2 ouabain – modulates human KCC2 on retest with ouabain. shares compounds with Cl transport mod. HEK293-KCC2, thallium flux FluoZin2 fluorescence; bidirectional: low = inhibitor, high = activator. raw Tl+ flux slope (below DMSO = inhibition, above = activation) at 10 µM. 3,700 tested, 48% active. AID 1717;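 active means thallium flux slope beyond 3 SD from same-plate DMSO control mean in most replicates, usually higher, sometimes lower; inconclusive means repeat tests gave conflicting results; inactive means no significant difference from controls in most replicates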;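 further: slope of initial-normalized fluorescence between seconds 10 and 20 after thallium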
# HEK293 Tl flux2 – acts in parental HEK cells, second KCC2 counter-screen; thallium flux slope at 10 µM; shares compounds with Cl transport mod; HEK293 parental, thallium flux FluoZin-2 fluorescence slope; 3,700 tested, 33% active;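 active means thallium flux slope above the same plate's solvent-control mean plus 3 SD in both duplicate wells; inconclusive means duplicate wells that disagreed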;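 further: run without ouabain in cells lacking the KCC2 cotransporter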
# Hits are given with their value; i = inactive; ? = inconclusive; nt = not tested or not shown.
SMILES,Diaphorase act,Cl transport mod,Diaph inh CS,ROMK mod,Lmaj promast,WT yeast gro inh,KCC2 sec1,KCC2 bumet counter,KCC2 secondary2,HEK293 Tl flux,KCC2 ouabain,HEK293 Tl flux2
COc1ccc(OC)c(-c2c3c([nH]c(=S)c2C#N)CCCC3)c1,i,i,i,nt,i,i,nt,nt,nt,nt,nt,nt
NNC(=O)c1ccc2ccccc2n1,i,25.7,i,i,i,i,i,0.0556,0.0419,0.0381,0.0468,0.023
CCCCN1C2=NCCCN2c2ccccc21,i,i,i,nt,i,i,nt,nt,nt,nt,nt,nt
Cc1ccc(CCNC(=O)C2CCC(CNc3c(N4CCCC4)c(=O)c3=O)CC2)cc1 (centres undefined),i,nt,i,nt,i,i,i,?,i,?,i,i
O=C(Nc1nnc(-c2ccncc2)o1)c1ccc(Br)s1,i,4.6,i,i,i,i,i,0.0096,i,0.014,i,0.015
O=C(O)c1ccc(C[n+]2c(-c3ccccc3)csc2Nc2ccccc2)cc1,i,-3.6,i,i,i,i,i,?,i,i,0.016,i
C=CCN(CC=C)C(=S)NC(=O)Cc1cccc2ccccc12,i,nt,i,nt,i,65,0.043,0.15,0.061,0.1,0.13,0.054
O=C(NC(=S)Nc1ccc(CN2CCOCC2)cc1)c1ccc(-c2ccc(Br)cc2)o1,nt,5.31,nt,nt,nt,nt,i,i,i,0.0175,?,i
Nc1nc2ncc(-c3ccsc3)c(N)n2n1,i,i,i,i,i,i,nt,nt,nt,nt,nt,nt
CCCCCNC(=O)c1c(N)n(/N=C/c2ccco2)c2nc3ccccc3nc12,nt,nt,nt,i,nt,nt,nt,nt,nt,nt,nt,nt
C=CCn1c(Cc2cccs2)nnc1SC/C=C/c1ccccc1,i,-4,i,i,i,i,i,?,?,0.0053,0.014,0.0085
O=[N+]([O-])c1ccc(/C=N/NC(=S)Nc2ccccc2)o1,i,5.4,i,nt,50,i,0.013,0.026,i,0.014,0.028,0.011
Oc1ccccc1-c1cc(C(F)(F)F)[nH]n1,nt,i,nt,nt,nt,nt,nt,nt,nt,nt,nt,nt
CC(NC(=O)CCCOc1ccc(Cl)cc1)c1ccccc1 (centres undefined),i,i,i,i,i,i,nt,nt,nt,nt,nt,nt
Cc1c(N2C(=O)/C(=C/c3ccccc3)SC2=S)c(=O)n(-c2ccccc2)n1C,i,-7.63,i,nt,i,i,i,?,0.0271,i,0.0144,?
O=C(Cn1cnc2cc([N+](=O)[O-])ccc2c1=O)Nc1ccc(N2CCOCC2)cc1,nt,i,nt,i,nt,nt,nt,nt,nt,nt,nt,nt
O=c1cc(-c2ccccc2)nc2nc(SCc3ccccc3)[nH]n12,i,nt,i,i,i,i,i,i,i,i,0.015,i
Cn1cc(CN2CCC(C(=O)N3CCCCC3)CC2)c(-c2ccccc2F)n1,i,i,i,i,i,i,nt,nt,nt,nt,nt,nt
CC(C)N1CCC(N2CCN(Cc3cnc(-c4ccccc4)s3)CC2CCO)CC1 (centres undefined),i,nt,i,i,i,i,nt,nt,nt,nt,nt,nt
CNc1nc(=S)[nH]c2ccccc12,nt,i,nt,nt,nt,nt,nt,nt,nt,nt,nt,nt
CCOc1cc([N+](=O)[O-])cc2c1C(=O)Nc1ccccc1O2,i,i,i,i,i,i,nt,nt,nt,nt,nt,nt
CCOC(=O)C1CCN(Cc2cnc(NC(=O)OC)s2)CC1,i,i,i,i,i,i,nt,nt,nt,nt,nt,nt
Oc1ccccc1/C=N/NC(=S)NC1CC2CC1C1C=CCC21 (centres undefined),nt,15,nt,nt,nt,nt,i,0.014,i,0.013,0.032,?
CN(CC(=O)O)S(=O)(=O)c1ccc2c(c1)NC(=O)CC(=O)N2,i,i,i,i,i,i,nt,nt,nt,nt,nt,nt
CCOC(=O)N1CCN(C(=O)CSc2ccc(-c3ccccc3)nn2)CC1,i,-4.2,i,i,i,i,i,?,0.028,i,0.014,i
SMILES,Diaphorase act,Cl transport mod,Diaph inh CS,ROMK mod,Lmaj promast,WT yeast gro inh,KCC2 sec1,KCC2 bumet counter,KCC2 secondary2,HEK293 Tl flux,KCC2 ouabain,HEK293 Tl flux2
O=C(Nc1ccc2[nH]c(=S)sc2c1)Nc1ccccc1F,nt,23,nt,nt,nt,nt,i,0.034,?,0.019,0.033,0.021
CNC(=S)N/N=C(\C)c1cccc(C(F)(F)F)c1,i,4.2,i,i,i,i,?,0.033,i,0.013,?,0.012
O=C(CCSc1ccccc1)Nc1nnc(-c2cccs2)o1,i,i,i,nt,i,i,nt,nt,nt,nt,nt,nt
O=C(Nc1ccc(S(=O)(=O)NCc2ccccc2)cc1)c1ccccc1[N+](=O)[O-],i,-6.6,i,nt,i,i,i,i,0.025,i,?,i
C=CCN(C(=O)CSC1=NC(=O)CN1C(C)=O)c1nc(C)c(-c2ccccc2)s1,i,10,i,i,89,i,i,0.023,i,0.022,0.03,0.019
Cc1ccc(NC(=O)CSc2ccc(-c3ccco3)nn2)cc1,i,-3.3,i,nt,i,i,i,i,0.022,i,i,i
Cc1ccc(-n2nnnc2SCC(=O)N2CCc3ccccc3C2)cc1,i,-3.6,i,i,i,i,i,i,i,i,0.021,i
CC(C)OCCCNC(=O)c1cc2c(s1)CS(=O)(=O)C2,i,nt,i,i,i,i,i,i,i,i,i,i
Cc1c(-c2ccc(/C=N/NC(=O)C(=O)Nc3ccccc3F)o2)cccc1[N+](=O)[O-],nt,i,nt,i,nt,nt,nt,nt,nt,nt,nt,nt
COc1ccc(C2C(C(N)=O)=C(C)Nc3nc(-c4ccccc4)nn32)cc1OC (centres undefined),i,5.5,i,nt,i,i,i,?,i,i,i,?
CC1Cc2ccccc2N1Cc1nc2scc(-c3cccs3)c2c(=O)[nH]1 (centres undefined),i,3.9,i,nt,i,i,i,0.0094,i,i,i,i
CC(C)S(=O)(=O)N1CCN(c2ccnc3cc(Cl)ccc23)CC1,nt,i,nt,nt,nt,nt,nt,nt,nt,nt,nt,nt
COc1ccc(Cn2cnc([N+](=O)[O-])c2)cc1[N+](=O)[O-],nt,i,nt,i,nt,nt,nt,nt,nt,nt,nt,nt
CCOC(=O)CSC1=NC(=O)/C(=C\c2ccc(Cl)cc2)S1,i,i,i,nt,i,i,nt,nt,nt,nt,nt,nt
